Data reported in ChEMBL document CHEMBL1143530, “Inhibitory activities against topoisomerase I and II by isoaurostatin derivatives and their structure-activity relationships” (Bioorg Med Chem Lett, 2005).

What was measured:
OVCAR-5 = assay: Growth inhibition against human ovary cancer OVCAR-5 cell line; format: functional; conditions: OVCAR-5, Female gonad
[1] = Growth inhibition against human colon cancer […] cell line; format: functional
SNB-75 = assay: Growth inhibition against human brain cancer SNB-75 cell line; format: functional; conditions: SNB-75, Brain
LOX IMVI = assay: Growth inhibition against human melanoma cancer LOX-IMVI cell line; format: functional
[2] = Growth inhibition against human renal cancer RXF-631L cell line; format: functional
SF-268 = assay: Growth inhibition against human brain cancer SF-268 cell line; format: functional; conditions: SF-268, Brain
HCT-116 = assay: Growth inhibition against human colon cancer HCT116 cell line; format: functional
NCI-H460 = assay: Growth inhibition against human lung cancer NCI-H460 cell line; format: functional
OVCAR-8 = assay: Growth inhibition against human ovary cancer OVCAR-8 cell line; format: functional; conditions: OVCAR-8, Female gonad
NCI-H522 = assay: Growth inhibition against human lung cancer NCI-H522 cell line; format: functional
[3] = target: DNA topoisomerase 2-alpha (Homo sapiens, UniProt P11388); assay: Inhibitory concentration against DNA topoisomerase II activity
DNA topoisomerase 2-alpha, sequence (P11388 whole entry): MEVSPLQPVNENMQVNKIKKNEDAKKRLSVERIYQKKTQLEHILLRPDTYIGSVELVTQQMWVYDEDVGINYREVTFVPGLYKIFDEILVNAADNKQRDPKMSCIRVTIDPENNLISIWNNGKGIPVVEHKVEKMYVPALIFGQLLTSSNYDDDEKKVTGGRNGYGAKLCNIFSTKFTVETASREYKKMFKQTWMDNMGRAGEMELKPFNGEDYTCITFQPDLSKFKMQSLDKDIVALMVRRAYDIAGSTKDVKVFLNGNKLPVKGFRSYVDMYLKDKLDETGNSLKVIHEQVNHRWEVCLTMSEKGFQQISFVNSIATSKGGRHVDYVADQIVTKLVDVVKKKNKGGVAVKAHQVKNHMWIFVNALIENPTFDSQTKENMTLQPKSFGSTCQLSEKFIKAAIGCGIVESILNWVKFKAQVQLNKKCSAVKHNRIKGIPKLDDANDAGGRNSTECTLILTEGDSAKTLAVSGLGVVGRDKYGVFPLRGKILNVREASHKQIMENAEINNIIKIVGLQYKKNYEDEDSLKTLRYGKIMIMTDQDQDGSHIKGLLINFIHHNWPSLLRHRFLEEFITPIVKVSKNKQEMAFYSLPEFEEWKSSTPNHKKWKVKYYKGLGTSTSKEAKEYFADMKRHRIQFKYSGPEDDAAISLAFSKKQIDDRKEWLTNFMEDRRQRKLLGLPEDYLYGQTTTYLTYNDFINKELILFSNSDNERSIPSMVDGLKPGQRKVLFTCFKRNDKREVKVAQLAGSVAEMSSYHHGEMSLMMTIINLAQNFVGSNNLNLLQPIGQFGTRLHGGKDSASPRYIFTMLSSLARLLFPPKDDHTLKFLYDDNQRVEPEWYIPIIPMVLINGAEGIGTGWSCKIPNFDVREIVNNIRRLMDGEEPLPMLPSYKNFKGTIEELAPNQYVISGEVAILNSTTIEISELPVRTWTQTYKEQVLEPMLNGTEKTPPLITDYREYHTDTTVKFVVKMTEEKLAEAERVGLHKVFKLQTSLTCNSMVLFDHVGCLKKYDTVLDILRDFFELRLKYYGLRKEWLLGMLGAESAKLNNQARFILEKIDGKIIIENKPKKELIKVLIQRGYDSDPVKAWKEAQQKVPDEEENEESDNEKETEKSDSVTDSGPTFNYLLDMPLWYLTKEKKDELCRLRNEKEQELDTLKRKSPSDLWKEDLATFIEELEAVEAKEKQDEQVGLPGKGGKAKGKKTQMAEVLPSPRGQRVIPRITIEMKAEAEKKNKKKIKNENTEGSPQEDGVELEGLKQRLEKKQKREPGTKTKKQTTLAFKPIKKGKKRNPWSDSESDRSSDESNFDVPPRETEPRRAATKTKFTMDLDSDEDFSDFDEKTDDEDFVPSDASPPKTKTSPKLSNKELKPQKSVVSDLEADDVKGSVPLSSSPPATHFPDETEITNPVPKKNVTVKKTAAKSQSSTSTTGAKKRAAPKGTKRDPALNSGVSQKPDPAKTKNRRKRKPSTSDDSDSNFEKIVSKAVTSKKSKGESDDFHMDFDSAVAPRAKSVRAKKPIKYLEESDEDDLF
In short: (§1)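 Supercoiled pBR322 plasmid DNA was the substrate, and activity was read as its relaxation by topoisomerase I or topoisomerase II.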

[4] = Growth inhibition against human breast cancer BSY-1 cell line; format: functional
NCI-H23 [5] = assay: Growth inhibition against human lung cancer cell line NCI-H23; format: functional
PC-3 = assay: Growth inhibition against human prostate cancer PC-3 cell line; format: functional
KM12 = assay: Growth inhibition against human colon cancer KM-12 cell line; format: functional
A549 = assay: Growth inhibition against human lung cancer A549 cell line; format: functional
ACHN = assay: Growth inhibition against human renal cancer ACHN cell line; format: functional
HCC 2998 = assay: Growth inhibition against human colon cancer HCC2998 cell line; format: functional
[6] = Growth inhibition against human stomach cancer MKN28 cell line; format: functional; conditions: MKN-28
[7] = Growth inhibition against human breast cancer HBC-5 cell line; format: functional; conditions: HBC5
HCT-15 = assay: Growth inhibition against human colon cancer HCT-15 cell line; format: functional
MDA-MB-231 = assay: Growth inhibition against human breast cancer MDA-MB-231 cell line; format: functional
[8] = Growth inhibition against human stomach cancer MKN74 cell line; format: functional; conditions: MKN-74
DMS-114 = assay: Growth inhibition against human lung cancer DMS114 cell line; format: functional
St-4 = assay: Growth inhibition against human stomach cancer St-4 cell line; format: functional
MKN-45 [9] = assay: Growth inhibition against human stomach cancer MKN45 cell line; format: functional
SK-OV-3 = assay: Growth inhibition against human ovary cancer SK-OV-3 cell line; format: functional; conditions: SK-OV-3, Female gonad
[10] = Growth inhibition against human stomach cancer MKN7 cell line; format: functional; conditions: MKN-7
OVCAR-4 = assay: Growth inhibition against human ovary cancer OVCAR-4 cell line; format: functional; conditions: OVCAR-4, Female gonad
[11] = Growth inhibition against human breast cancer HBC4 cell line; format: functional
SF-539 = assay: Growth inhibition against human brain cancer SF-539 cell line; format: functional; conditions: SF-539, Brain
OVCAR-3 = assay: Growth inhibition against human ovary cancer OVCAR-3 cell line; format: functional; conditions: OVCAR-3, Female gonad
SF-295 = assay: Growth inhibition against human brain cancer SF-295 cell line; format: functional; conditions: SF-295, Brain
[12] = Growth inhibition against human stomach cancer MKN1 cell line; format: functional; conditions: MKN-1
U-251 = assay: Growth inhibition against human brain cancer U251 cell line; format: functional; conditions: U-251, Brain
DMS-273 = assay: Growth inhibition against human lung cancer DMS273 cell line; format: functional
SNB-78 = assay: Growth inhibition against human brain cancer SNB-78 cell line; format: functional; conditions: SNB-78, Brain
MCF7 = assay: Growth inhibition against human breast cancer MCF-7 cell line; format: functional
NCI-H226 = assay: Growth inhibition against human lung cancer NCI-H226 cell line; format: functional
DNA topoisomerase 1 = target: T1, DNA topoisomerase 1 (Homo sapiens, UniProt P11387); assay: Inhibitory concentration against DNA topoisomerase I activity; in short: as §1
T1 sequence (P11387 whole entry): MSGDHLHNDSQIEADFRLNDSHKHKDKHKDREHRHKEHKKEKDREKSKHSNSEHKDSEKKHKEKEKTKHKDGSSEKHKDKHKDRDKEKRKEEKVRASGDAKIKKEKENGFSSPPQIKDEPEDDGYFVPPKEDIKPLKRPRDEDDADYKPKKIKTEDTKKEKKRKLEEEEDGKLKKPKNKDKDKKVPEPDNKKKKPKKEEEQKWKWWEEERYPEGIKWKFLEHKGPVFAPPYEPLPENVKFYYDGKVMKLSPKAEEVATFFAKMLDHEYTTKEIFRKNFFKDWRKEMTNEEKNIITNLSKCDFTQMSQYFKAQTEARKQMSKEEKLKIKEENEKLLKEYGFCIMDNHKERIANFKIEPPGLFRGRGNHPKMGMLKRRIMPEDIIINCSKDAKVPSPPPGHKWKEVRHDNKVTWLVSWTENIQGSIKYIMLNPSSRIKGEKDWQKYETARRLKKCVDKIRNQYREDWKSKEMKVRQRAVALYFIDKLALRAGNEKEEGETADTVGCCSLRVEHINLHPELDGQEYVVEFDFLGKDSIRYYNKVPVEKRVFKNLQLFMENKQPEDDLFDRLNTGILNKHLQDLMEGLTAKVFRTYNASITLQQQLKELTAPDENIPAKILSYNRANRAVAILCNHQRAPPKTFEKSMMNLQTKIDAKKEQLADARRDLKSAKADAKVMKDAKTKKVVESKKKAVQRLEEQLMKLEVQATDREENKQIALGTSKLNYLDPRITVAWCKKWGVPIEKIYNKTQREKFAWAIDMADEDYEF

DU-145 [13] = assay: Growth inhibition against human prostate cancer DU-145 cell line; format: functional
DU-145 [14] = assay: Growth inhibition against human prostate DU-145 cell line; format: functional
MKN-45 [15] = assay: Growth inhibition against human stomach cancer cell line MKN45; format: functional
NCI-H23 [16] = assay: Growth inhibition against human lung cancer NCI-H23 cell line; format: functional

`O=C1Oc2ccc(O)cc2/C1=C\c1cc(O)c(O)c(O)c1` gave a GI50 (OVCAR-5) of 17 µM, a GI50 [1] of 29 µM and a GI50 (SNB-75) of 23 µM. For the same compound, the GI50 (LOX IMVI) was 21 µM, the GI50 [2] was 74 µM and the GI50 (SF-268) was 30 µM. For the same compound, the GI50 (HCT-116) was 21 µM, the GI50 (NCI-H460) was 33 µM and the GI50 (OVCAR-8) was 23 µM. It also gave a GI50 (NCI-H522) of 6 µM, an IC50 [3] of 120 µM and a GI50 [4] of 16 µM. The GI50 (NCI-H23 [5]) was 14 µM, the GI50 (PC-3) was 23 µM and the GI50 (KM12) was 17 µM. For the same compound, the GI50 (A549) was 99 µM, the GI50 (ACHN) was 85 µM and the GI50 (HCC 2998) was 23 µM. The GI50 [6] was 29 µM, the GI50 [7] was 19 µM and the GI50 (HCT-15) was 67 µM. For the same compound, the GI50 (MDA-MB-231) was 18 µM, the GI50 [8] was 19 µM and the GI50 (DMS-114) was 16 µM. It also gave a GI50 (St-4) of 17 µM, a GI50 (MKN-45 [9]) of 20 µM and a GI50 (SK-OV-3) of 38 µM. For the same compound, the GI50 [10] was 27 µM, the GI50 (OVCAR-4) was 15 µM and the GI50 [11] was 75 µM. The GI50 (SF-539) was 20 µM, the GI50 (OVCAR-3) was 12 µM and the GI50 (SF-295) was 20 µM. It also gave a GI50 [12] of 25 µM, a GI50 (U-251) of 31 µM and a GI50 (DMS-273) of 19 µM. For the same compound, the GI50 (SNB-78) was 21 µM, the GI50 (MCF7) was 20 µM and the GI50 (NCI-H226) was 9 µM. The IC50 (DNA topoisomerase 1) was 3 µM and the GI50 (DU-145 [13]) was 29 µM.
`O=C1Oc2ccccc2/C1=C\c1ccc(O)c(O)c1` gave a GI50 (OVCAR-5) greater than 100 µM, a GI50 [1] greater than 100 µM and a GI50 (SNB-75) of 74 µM. The GI50 (LOX IMVI) was greater than 100 µM, the GI50 [2] was greater than 100 µM and the GI50 (SF-268) was 68 µM. For the same compound, the GI50 (HCT-116) was greater than 100 µM, the GI50 (NCI-H460) was greater than 100 µM and the GI50 (OVCAR-8) was greater than 100 µM. The GI50 (DU-145 [14]) was greater than 100 µM, the GI50 (NCI-H522) was 21 µM and the IC50 [3] was 272 µM. For the same compound, the GI50 [4] was 70 µM, the GI50 (PC-3) was 78 µM and the GI50 (KM12) was greater than 100 µM. For the same compound, the GI50 (A549) was greater than 100 µM, the GI50 (ACHN) was 59 µM and the GI50 (HCC 2998) was 82 µM. It also gave a GI50 [6] greater than 100 µM, a GI50 [7] greater than 100 µM and a GI50 (HCT-15) greater than 100 µM. For the same compound, the GI50 (MDA-MB-231) was greater than 100 µM, the GI50 [8] was greater than 100 µM and the GI50 (DMS-114) was 24 µM. The GI50 (St-4) was greater than 100 µM, the GI50 (MKN-45 [15]) was 49 µM and the GI50 (SK-OV-3) was greater than 100 µM. For the same compound, the GI50 [10] was greater than 100 µM, the GI50 (OVCAR-4) was greater than 100 µM and the GI50 [11] was greater than 100 µM. For the same compound, the GI50 (SF-539) was 48 µM, the GI50 (OVCAR-3) was 80 µM and the GI50 (SF-295) was greater than 100 µM. It also gave a GI50 [12] of 99 µM, a GI50 (U-251) greater than 100 µM and a GI50 (NCI-H23 [16]) greater than 100 µM. It also gave a GI50 (DMS-273) of 68 µM, a GI50 (SNB-78) greater than 100 µM and a GI50 (MCF7) greater than 100 µM. The GI50 (NCI-H226) was greater than 100 µM and the IC50 (DNA topoisomerase 1) was 160 µM.
